# Results: ChEMBL document CHEMBL4680118, “Cerpegin-derived furo[3,4-c]pyridine-3,4(1H,5H)-diones enhance cellular response to interferons by de novo pyrimidine biosynthesis inhibition” (Eur J Med Chem, 2020)
# Calls of active or inactive are those of the source. The rule behind the calls is not given here.
# Key:
# Format in all cases: cell-based
# [1] = molecular target: T1, Dihydroorotate dehydrogenase (quinone), mitochondrial (Homo sapiens, UniProt Q02127); assay: Inhibition of DHODH in HEK293 cells assessed as reduction in number of viable cells at 6 to 193 uM measured upto 72 hrs by Celltiter-Glo assay; details: dose 6-193 µM, time hrs <=72
# T1 sequence (Q02127 whole entry): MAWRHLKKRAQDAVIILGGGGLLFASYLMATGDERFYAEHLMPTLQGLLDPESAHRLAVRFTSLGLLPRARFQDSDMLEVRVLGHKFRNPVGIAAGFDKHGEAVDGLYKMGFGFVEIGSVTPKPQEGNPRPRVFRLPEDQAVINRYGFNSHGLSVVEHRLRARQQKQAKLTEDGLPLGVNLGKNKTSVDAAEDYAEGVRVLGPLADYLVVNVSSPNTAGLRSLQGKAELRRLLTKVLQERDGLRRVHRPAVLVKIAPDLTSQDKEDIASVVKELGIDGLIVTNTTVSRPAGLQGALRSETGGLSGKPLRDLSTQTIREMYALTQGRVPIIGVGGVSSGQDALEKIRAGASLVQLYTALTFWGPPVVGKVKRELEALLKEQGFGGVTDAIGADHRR
# How it was run: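 HEK-293 ISRE-Luc cells in DMEM with 10% FCS at 37°C, 5% CO2, treated with compound or DMSO; viable cells quantified by ATP content (CellTiter-Glo luminescence) after 24, 48 and 72 h. Expressed as percent of untreated cells at t = 0 h; means ± SD of two independent experiments.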
# [2] = molecular target: T1, Dihydroorotate dehydrogenase (quinone), mitochondrial; assay: Inhibition of DHODH in human HEK-293 cells transfected with ISRE-luciferase reporter gene assessed as increase in IFN-alpha mediated cellular response at 80 uM in presence of uridine measured after 24 hrs by luciferase reporter gene assay; details: HEK293
# How it was run: (§1)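 ISRE-Luc HEK-293 cells exposed to increasing IFN-α concentrations with DMSO or compound (80 µM), supplemented with uridine (125 µM) or with 3 mM orotate or DHO. Reporter luciferase read after 24 h, normalized to DMSO + IFN-α 250 IU/ml. Means ± SD of three independent experiments; two-way ANOVA.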
# [3] = molecular target: T1, Dihydroorotate dehydrogenase (quinone), mitochondrial; assay: Inhibition of DHODH in human HEK-293 cells transfected with ISRE-luciferase reporter gene assessed as increase in IFN-alpha mediated cellular response at 80 uM in presence of orotate measured after 24 hrs by luciferase reporter gene assay; details: HEK293; how it was run: as §1
# [4] = molecular target: T1, Dihydroorotate dehydrogenase (quinone), mitochondrial; assay: Inhibition of DHODH in human HEK293 cells transfected with ISRE-luciferase reporter gene assessed as increase in 30 IU/ml IFN-alpha stimulated IFIT3 mRNA expression at 80 uM measured after 16 hrs by RT-qPCR analysis relative to control
# How it was run: (§2)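 ISRE-Luc HEK cells co-treated with increasing IFN-α concentrations and DMSO or compound (80 µM) for 16 h. Total RNA extracted from 2×10^5 cells with DNase step; qPCR 35 cycles. CT values normalized to RPL13A and unstimulated controls (2^-ΔΔCT), expressed as fold change versus DMSO alone. Three independent experiments; two-way ANOVA with Bonferroni.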
# [5] = molecular target: T1, Dihydroorotate dehydrogenase (quinone), mitochondrial; assay: Inhibition of DHODH in human HEK293 cells assessed as increase in gammaH2AX phosphorylation measured after 24 hrs by immunostaining based flow cytometry
# How it was run: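 Cells treated 24 h with compound (80 µM), harvested, trypsinized, fixed 30 min in 4% PFA, permeabilized 5 min. Stained with anti-γH2AX mouse monoclonal (1/400) or isotype control, 45 min at 4°C, then Alexa Fluor 488 anti-mouse secondary (1/500) 45 min at 4°C. Analysed by flow cytometry; means ± SD of three independent experiments.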
# [6] = molecular target: T1, Dihydroorotate dehydrogenase (quinone), mitochondrial; assay: Inhibition of DHODH in human HEK293 cells transfected with ISRE-luciferase reporter gene assessed as increase in 125 IU/ml IFN-alpha stimulated IFIT1 mRNA expression at 80 uM measured after 16 hrs by RT-qPCR analysis relative to control; how it was run: as §2
# [7] = molecular target: T1, Dihydroorotate dehydrogenase (quinone), mitochondrial; assay: Inhibition of DHODH in human HEK293 cells transfected with ISRE-luciferase reporter gene assessed as increase in 125 IU/ml IFN-alpha stimulated IFIT2 mRNA expression at 80 uM measured after 16 hrs by RT-qPCR analysis relative to control; how it was run: as §2
# [8] = molecular target: T1, Dihydroorotate dehydrogenase (quinone), mitochondrial; assay: Inhibition of DHODH in human HEK293 cells transfected with ISRE-luciferase reporter gene assessed as increase in 250 IU/ml IFN-alpha stimulated IFIT2 mRNA expression at 80 uM measured after 16 hrs by RT-qPCR analysis relative to control; how it was run: as §2
# [9] = molecular target: T1, Dihydroorotate dehydrogenase (quinone), mitochondrial; assay: Inhibition of DHODH in human HEK293 cells transfected with ISRE-luciferase reporter gene assessed as increase in 30 IU/ml IFN-alpha stimulated […] mRNA expression at 80 uM measured after 16 hrs by RT-qPCR analysis relative to control; how it was run: as §2
# [10] = molecular target: T1, Dihydroorotate dehydrogenase (quinone), mitochondrial; assay: Inhibition of DHODH in human HEK293 cells transfected with ISRE-luciferase reporter gene assessed as increase in 125 IU/ml IFN-alpha stimulated […] mRNA expression at 80 uM measured after 16 hrs by RT-qPCR analysis relative to control; how it was run: as §2
# [11] = molecular target: T1, Dihydroorotate dehydrogenase (quinone), mitochondrial; assay: Inhibition of DHODH in human HEK293 cells transfected with ISRE-luciferase reporter gene assessed as increase in 60 IU/ml IFN-alpha stimulated IFITM3 mRNA expression at 80 uM measured after 16 hrs by RT-qPCR analysis relative to control
# How it was run: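 HEK-293 ISRE-Luc cells (DMEM, 10% FCS, 37°C, 5% CO2) were given increasing IFN-α doses together with DMSO or compound at 80 μM, then harvested at 16 h. RNA was extracted from 2×10^5 cells with DNase treatment. Transcripts were run by qPCR for 35 cycles and normalized to RPL13A and to unstimulated controls by 2^-ΔΔCT. Values are fold change versus DMSO; three independent experiments; two-way ANOVA with Bonferroni.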
# [12] = molecular target: T1, Dihydroorotate dehydrogenase (quinone), mitochondrial; assay: Inhibition of DHODH in human HEK293 cells transfected with ISRE-luciferase reporter gene assessed as increase in 60 IU/ml IFN-alpha stimulated DDX58 mRNA expression at 80 uM measured after 16 hrs by RT-qPCR analysis relative to control; how it was run: as §2
# [13] = molecular target: T1, Dihydroorotate dehydrogenase (quinone), mitochondrial; assay: Inhibition of DHODH in human HEK293 cells transfected with ISRE-luciferase reporter gene assessed as increase in 30 IU/ml IFN-alpha stimulated MX2 mRNA expression at 80 uM measured after 16 hrs by RT-qPCR analysis relative to control; how it was run: as §2
# [14] = molecular target: T1, Dihydroorotate dehydrogenase (quinone), mitochondrial; assay: Inhibition of DHODH in human HEK293 cells transfected with ISRE-luciferase reporter gene assessed as increase in 30 IU/ml IFN-alpha stimulated PKR mRNA expression at 80 uM measured after 16 hrs by RT-qPCR analysis relative to control; how it was run: as §2
# [15] = molecular target: T1, Dihydroorotate dehydrogenase (quinone), mitochondrial; assay: Inhibition of DHODH in human HEK293 cells transfected with ISRE-luciferase reporter gene assessed as increase in 250 IU/ml IFN-alpha stimulated PML mRNA expression at 80 uM measured after 16 hrs by RT-qPCR analysis relative to control; how it was run: as §2
# [16] = molecular target: T1, Dihydroorotate dehydrogenase (quinone), mitochondrial; assay: Inhibition of DHODH in human HEK-293 cells transfected with ISRE-luciferase reporter gene assessed as increase in 150 IU/ml IFN-alpha mediated cellular response at 80 uM in presence of AZD6738 ATR inhibitor measured after 24 hrs by luciferase reporter gene assay; details: HEK293
# How it was run: (§3)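 ISRE-Luc HEK-293 cells given IFN-α (150 IU/ml) alone or with test compound (80 µM), with or without the MRE11 inhibitor mirin, ATR inhibitor AZD6738, CHK1 inhibitor PF477736 or P300/CBP inhibitor C636. Firefly luciferase read 24 h later, normalized to IFN-α alone. Means ± SD of at least three independent experiments.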
# [17] = molecular target: T1, Dihydroorotate dehydrogenase (quinone), mitochondrial; assay: Inhibition of DHODH in human HEK-293 cells transfected with ISRE-luciferase reporter gene assessed as increase in 150 IU/ml IFN-alpha mediated cellular response at 80 uM in presence of PF477736 CHK1 inhibitor measured after 24 hrs by luciferase reporter gene assay; details: HEK293; how it was run: as §3
compound,measurement,setting,value
O=C1OC2(CCCCC2)c2ccn(C3CC3)c(=O)c21,inhibition,[1],Active
same,Activity,[2],inactive
same,Activity,[3],inactive
same,fold change (FC),[4],39
same,Activity,[5],Active
same,fold change (FC),[6],115
same,fold change (FC),[7],112
same,fold change (FC),[8],165
same,fold change (FC),[9],44
same,fold change (FC),[10],117
same,fold change (FC),[11],12
same,fold change (FC),[12],23
same,fold change (FC),[13],7
same,fold change (FC),[14],2
same,fold change (FC),[15],5
same,Activity,[16],inactive
same,Activity,[17],inactive
